38 sequences from the array DNA melting data of Ke et al. (doi:10.1101/2024.01.08.574731) can be followed below.

Data set [1] in a line: folding enthalpy; higher = less favourable; fluorescence melt of hairpins on a sequencing array, two-state fit. As to conditions: sodium 0.088 M. A digest of the protocol: (§1)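 Folding enthalpy and melting temperature come from bootstrapped two-state fits to Cy3 fluorescence of library hairpins carrying annealed Cy3 and quencher oligos on a sequenced MiSeq flow cell. Imaging was done in 50 mM Na-HEPES pH 8.0, 25 mM NaCl, stepping by 2.5 °C up to 60 °C, and signals were normalised to pre-quench Cy3 and to control constructs. Results of four replicates were combined by inverse variance, and fitted temperatures were raised by 9.35 °C to match UV melts.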

Data set [2] in a line: melting temperature; fluorescence melt of hairpins on a sequencing array, two-state fit, raised by 9.35 °C to match UV melts. As to conditions: sodium 0.088 M. In outline: as §1

In the case of GATCTTTTAGAAGATC ((((((....)))))), in data set [1], the folding enthalpy is -41.8 kcal/mol. The Tm in data set [2] is 44.4 °C.

For GATCTTTTCTAAGATC ((((((....)))))), the folding enthalpy in data set [1] is -36.8 kcal/mol. In addition, the Tm in data set [2] came out at 45.2 °C.

Regarding GATGAACGAAAGTTAATC (((.(((....))).))), in data set [1], the folding enthalpy is -23.7 kcal/mol. Further, the Tm in data set [2] stood at 38.6 °C.

Take GATGAACGAAAGTTATC (((.(((....)))))): the folding enthalpy in data set [1] is -11.1 kcal/mol. Moreover, the Tm in data set [2] came out at 28.4 °C.

GATGAAGGAAACCTCATC (((((.(....).))))): the folding enthalpy in data set [1] is -24.7 kcal/mol. For the same sequence, the Tm in data set [2] was determined as 36.1 °C.

Take GATGACGAAAGTCAATC ((((((....))).))): in data set [1], the folding enthalpy is -16.2 kcal/mol. Moreover, the Tm in data set [2] amounted to 43.7 °C.

As for GATGACGGAAACATCATC (((((.(....).))))), in data set [1], the folding enthalpy is -31.2 kcal/mol. Moreover, in data set [2], the Tm was 34.8 °C.

On to GATGAGGAAACTCATC ((((((....)))))), for which, in data set [1], the folding enthalpy is -35 kcal/mol. Besides, the Tm in data set [2] was found to be 52.8 °C.

Take GATGAGGGAAACCTCATC (((((((....))))))): the folding enthalpy in data set [1] is -39.6 kcal/mol. Also, the Tm in data set [2] is 58.4 °C.

On to GATGAGGGAAACCTCGTC ((.((((....)))).)), for which the folding enthalpy in data set [1] was -22.3 kcal/mol. In addition, in data set [2], the Tm was determined as 47.9 °C.

As to GATGATCCGAAAGGAATC (((..(((....)))))), the folding enthalpy in data set [1] was -14.3 kcal/mol. In data set [2], the Tm amounted to 34.7 °C.

Consider GATGATGGAAACACCATC ((((.((....)).)))), for which, in data set [1], the folding enthalpy is -20.8 kcal/mol. Besides, the Tm in data set [2] was determined as 38.6 °C.

Consider GATGATGGAAACATCGTC ((.((((....)))).)), for which, in data set [1], the folding enthalpy was -32.3 kcal/mol. In data set [2], the Tm is 47.4 °C.

In the case of GATGCACGAAAGTGAATC (((.(((....))).))), the folding enthalpy in data set [1] is -23.4 kcal/mol. Besides, in data set [2], the Tm was determined as 50.8 °C.

Consider GATGCAGGAAACTGCGTC ((.((((....)))).)), for which the folding enthalpy in data set [1] was -44.7 kcal/mol. In addition, the Tm in data set [2] is 52.5 °C.

Take GATGCCGAAAGGCAGATC ((((((....)))..))): the folding enthalpy in data set [1] is -15.6 kcal/mol. Further, the Tm in data set [2] worked out at 52.2 °C.

Turning to GATGCCGAAAGGCCGATC ((((((....)))..))), in data set [1], the folding enthalpy is -10.3 kcal/mol. Moreover, the Tm in data set [2] was 25.2 °C.

As to GATGCCGAAAGGCTGATC ((((((....)))..))), the folding enthalpy in data set [1] was -9.91 kcal/mol. For the same sequence, in data set [2], the Tm amounted to 36.6 °C.

On to GATGCCGAAAGGCTTATC ((((((....)))..))), for which, in data set [1], the folding enthalpy is -6.76 kcal/mol. The Tm in data set [2] was determined as 31.5 °C.

With GATGCCGGAAACGGTGTC ((..(((....)))..)), the folding enthalpy in data set [1] was -24.3 kcal/mol. In data set [2], the Tm is 47.8 °C.

As to GATGCGGGAAACCGCACC (.(((((....))))).), in data set [1], the folding enthalpy was -11.3 kcal/mol. Further, the Tm in data set [2] stood at 42.9 °C.

As to GATGCTGGAAACAGCATC (((((((....))))))), the folding enthalpy in data set [1] is -41.2 kcal/mol. Moreover, in data set [2], the Tm stood at 66.9 °C.

With GATGGACGAAAGTCTATC (((.(((....))).))), in data set [1], the folding enthalpy is -30.9 kcal/mol. For the same sequence, in data set [2], the Tm is 52.9 °C.

Consider GATGGAGAAATCCATC ((((((....)))))), for which the folding enthalpy in data set [1] was -30 kcal/mol. The Tm in data set [2] amounted to 51 °C.

GATGGAGGAAACTCTATC (((.(((....))).))): the folding enthalpy in data set [1] was -24.4 kcal/mol. Besides, the Tm in data set [2] amounted to 37.8 °C.

Regarding GATGGAGGAAACTCTGTC ((..(((....)))..)), in data set [1], the folding enthalpy is -21 kcal/mol. Also, the Tm in data set [2] is 29.1 °C.

Regarding GATGGCACGAAAGTGATC (((..(((....)))))), the folding enthalpy in data set [1] is -12.9 kcal/mol. Besides, the Tm in data set [2] was determined as 27.2 °C.

As to GATGGCCGAAAGGCAATC (((.(((....))).))), the folding enthalpy in data set [1] is -20.9 kcal/mol. For the same sequence, the Tm in data set [2] was found to be 57.3 °C.

Regarding GATGGCCGAAAGGCATC (((.(((....)))))), the folding enthalpy in data set [1] was -14.6 kcal/mol. Also, the Tm in data set [2] turned out to be 49.9 °C.

For GATGGCGAAAGCCTATC ((((((....))).))), the folding enthalpy in data set [1] was -12.7 kcal/mol. The Tm in data set [2] turned out to be 44.3 °C.

As to GATGGCGCGAAAGCGATC (((..(((....)))))), in data set [1], the folding enthalpy was -11 kcal/mol. Moreover, the Tm in data set [2] is 31.6 °C.

Consider GATGGCGGAAACGTCGTC ((.(.((....)).).)), for which, in data set [1], the folding enthalpy was -29.6 kcal/mol. Also, the Tm in data set [2] worked out at 45.4 °C.

GATGGGGGAAACTCCATC (((((.(....).))))): the folding enthalpy in data set [1] was -32.9 kcal/mol. Further, the Tm in data set [2] was determined as 49.2 °C.

Take GATGGTGAAAACCATC ((((((....)))))): in data set [1], the folding enthalpy is -36.5 kcal/mol. In addition, in data set [2], the Tm was 57.8 °C.

Consider GATGGTGGAAACACCACC (.(((((....))))).), for which the folding enthalpy in data set [1] is -13.6 kcal/mol. The Tm in data set [2] is 44.6 °C.

GATGGTGGAAACGCCATC (((((.(....).))))): the folding enthalpy in data set [1] is -44.2 kcal/mol. Also, in data set [2], the Tm was determined as 53.4 °C.

On to GATGTACGAAAGTAATC (((.(((....)))))), for which the folding enthalpy in data set [1] was -21.1 kcal/mol. Further, the Tm in data set [2] turned out to be 35.8 °C.

GATGTAGGAAACTACACC (.(((((....))))).): in data set [1], the folding enthalpy was -17.8 kcal/mol. The Tm in data set [2] stood at 31.8 °C.
